Measurements published in ChEMBL document CHEMBL1155439, “Transient receptor potential ankyrin 1 (TRPA1) channel as emerging target for novel analgesics and anti-inflammatory agents” (J Med Chem, 2010).

Assays:
[1] = molecular target: T1, Transient receptor potential cation channel subfamily A member 1 (Rattus norvegicus, UniProt Q6RI86); experiment: Agonist activity at rat TRPA1 channel expressed in HEK293 cells assessed as increase in intracellular calcium influx; format: functional, cell-based
[2] = molecular target: T2, Transient receptor potential cation channel subfamily A member 1 (Homo sapiens, UniProt O75762); experiment: Agonist activity at human TRPA1 channel expressed in CHO cells assessed as increase in intracellular calcium levels; format: functional, cell-based
[3] = molecular target: T2, Transient receptor potential cation channel subfamily A member 1; experiment: Activation of TRPA1 channel expressed in CHO cells assessed as increase in intracellular calcium levels; format: cell-based
[4] = molecular target: T2, Transient receptor potential cation channel subfamily A member 1; experiment: Antagonist activity at TRPA1 channel; format: functional
[5] = molecular target: T2, Transient receptor potential cation channel subfamily A member 1; experiment: Antagonist activity at TRPA1 channel at 1 uM; format: functional
[6] = molecular target: T2, Transient receptor potential cation channel subfamily A member 1; experiment: Antagonist activity at TRPA1 channel at 10 uM; format: functional
[7] = molecular target: T2, Transient receptor potential cation channel subfamily A member 1; experiment: Antagonist activity at human TRPA1 channel assessed as inhibition of allyl isothiocyanate-induced intracellular calcium influx; format: functional, cell-based
[8] = molecular target: T2, Transient receptor potential cation channel subfamily A member 1; experiment: Agonist activity at human TRPA1 channel expressed in HEK293 cells assessed as increase in intracellular calcium influx; format: functional, cell-based
[9] = molecular target: T2, Transient receptor potential cation channel subfamily A member 1; experiment: Antagonist activity at human TRPA1 channel expressed in CHO cells assessed as inhibition of cinnamaldehyde-induced intracellular calcium influx; format: functional, cell-based
[10] = molecular target: T2, Transient receptor potential cation channel subfamily A member 1; experiment: Activation of TRPA1 channel
How it was run: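 Cell lines transfected with TRPA1 and loaded with a calcium-sensitive dye, read on FLIPR. Calcium influx is counted as the change in fluorescence above background. Each material was tested by preincubation or by direct addition. Calcium counts are expressed as a percentage of the control calcium count.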

[11] = molecular target: Transient receptor potential cation channel subfamily V member 1 (Homo sapiens, UniProt Q8NER1); experiment: Activation of TRPV1 channel
[12] = molecular target: T2, Transient receptor potential cation channel subfamily A member 1; experiment: Agonist activity at human TRPA1 channel expressed in HEK293 cells assessed as increase in membrane currents; format: functional, cell-based
[13] = molecular target: Transient receptor potential cation channel subfamily A member 1 (Mus musculus, UniProt Q8BLA8); experiment: Agonist activity at mouse TRPA1 channel expressed in CHO cells assessed as increase in intracellular calcium influx; format: functional, cell-based
[14] = molecular target: T1, Transient receptor potential cation channel subfamily A member 1; experiment: Agonist activity at TRPA1 channel in rat DRG neurons assessed as increase in intracellular calcium influx; format: functional, cell-based
[15] = molecular target: Transient receptor potential cation channel subfamily V member 1 (Rattus norvegicus, UniProt O35433); experiment: Activation of rat TRPV1 channel
Transient receptor potential cation channel subfamily V member 1 (Rattus norvegicus, UniProt O35433), sequence (O35433 whole entry): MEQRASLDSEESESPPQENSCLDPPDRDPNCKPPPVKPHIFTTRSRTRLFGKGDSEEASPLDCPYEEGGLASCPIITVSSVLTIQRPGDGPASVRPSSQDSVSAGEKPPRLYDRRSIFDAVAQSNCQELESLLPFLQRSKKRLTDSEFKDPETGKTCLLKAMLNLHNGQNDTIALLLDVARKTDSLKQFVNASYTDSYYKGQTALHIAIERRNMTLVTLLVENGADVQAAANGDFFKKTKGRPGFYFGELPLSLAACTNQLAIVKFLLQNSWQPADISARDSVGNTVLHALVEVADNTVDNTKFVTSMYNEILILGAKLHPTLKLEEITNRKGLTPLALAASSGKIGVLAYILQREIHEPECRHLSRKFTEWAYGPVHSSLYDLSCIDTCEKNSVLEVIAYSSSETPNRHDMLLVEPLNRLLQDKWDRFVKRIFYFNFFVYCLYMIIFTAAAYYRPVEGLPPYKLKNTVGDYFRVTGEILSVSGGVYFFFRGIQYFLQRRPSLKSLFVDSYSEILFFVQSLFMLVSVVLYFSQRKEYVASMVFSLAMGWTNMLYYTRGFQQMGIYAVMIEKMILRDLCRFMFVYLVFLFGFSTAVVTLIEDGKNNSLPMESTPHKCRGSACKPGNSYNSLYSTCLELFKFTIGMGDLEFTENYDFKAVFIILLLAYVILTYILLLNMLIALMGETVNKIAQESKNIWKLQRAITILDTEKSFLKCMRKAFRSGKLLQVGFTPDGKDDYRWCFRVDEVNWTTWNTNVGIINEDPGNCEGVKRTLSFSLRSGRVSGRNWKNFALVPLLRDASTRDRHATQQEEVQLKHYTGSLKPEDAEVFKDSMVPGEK

T2 sequence (O75762 whole entry): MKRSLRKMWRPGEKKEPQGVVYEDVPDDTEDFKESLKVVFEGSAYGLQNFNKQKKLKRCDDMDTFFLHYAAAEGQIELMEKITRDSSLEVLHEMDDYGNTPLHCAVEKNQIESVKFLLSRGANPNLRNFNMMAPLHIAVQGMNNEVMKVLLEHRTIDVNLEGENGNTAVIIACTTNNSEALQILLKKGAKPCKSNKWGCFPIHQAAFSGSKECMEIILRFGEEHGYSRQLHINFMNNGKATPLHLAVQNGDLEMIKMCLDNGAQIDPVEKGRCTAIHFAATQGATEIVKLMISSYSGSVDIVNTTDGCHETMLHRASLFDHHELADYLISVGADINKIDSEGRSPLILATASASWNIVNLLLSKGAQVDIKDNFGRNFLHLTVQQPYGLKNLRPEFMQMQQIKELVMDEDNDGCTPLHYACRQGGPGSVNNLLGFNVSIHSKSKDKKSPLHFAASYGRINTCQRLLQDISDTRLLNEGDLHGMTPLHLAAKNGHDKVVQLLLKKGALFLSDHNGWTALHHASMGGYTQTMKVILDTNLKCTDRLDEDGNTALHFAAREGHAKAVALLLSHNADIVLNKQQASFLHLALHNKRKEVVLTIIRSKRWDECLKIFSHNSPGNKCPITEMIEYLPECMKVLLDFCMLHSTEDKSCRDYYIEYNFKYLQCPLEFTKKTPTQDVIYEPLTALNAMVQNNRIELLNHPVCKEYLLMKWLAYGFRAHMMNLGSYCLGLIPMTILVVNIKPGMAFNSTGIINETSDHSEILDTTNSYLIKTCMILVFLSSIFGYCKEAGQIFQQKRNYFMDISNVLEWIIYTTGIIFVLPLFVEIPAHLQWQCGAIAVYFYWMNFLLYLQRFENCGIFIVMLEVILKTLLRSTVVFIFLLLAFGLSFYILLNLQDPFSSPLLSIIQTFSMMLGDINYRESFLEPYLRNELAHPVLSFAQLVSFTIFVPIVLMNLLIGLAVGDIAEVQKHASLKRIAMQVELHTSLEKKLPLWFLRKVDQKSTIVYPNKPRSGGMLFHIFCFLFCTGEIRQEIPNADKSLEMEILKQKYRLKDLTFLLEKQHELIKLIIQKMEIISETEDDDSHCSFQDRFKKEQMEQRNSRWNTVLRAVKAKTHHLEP
Transient receptor potential cation channel subfamily A member 1 (Mus musculus, UniProt Q8BLA8), sequence (Q8BLA8 whole entry): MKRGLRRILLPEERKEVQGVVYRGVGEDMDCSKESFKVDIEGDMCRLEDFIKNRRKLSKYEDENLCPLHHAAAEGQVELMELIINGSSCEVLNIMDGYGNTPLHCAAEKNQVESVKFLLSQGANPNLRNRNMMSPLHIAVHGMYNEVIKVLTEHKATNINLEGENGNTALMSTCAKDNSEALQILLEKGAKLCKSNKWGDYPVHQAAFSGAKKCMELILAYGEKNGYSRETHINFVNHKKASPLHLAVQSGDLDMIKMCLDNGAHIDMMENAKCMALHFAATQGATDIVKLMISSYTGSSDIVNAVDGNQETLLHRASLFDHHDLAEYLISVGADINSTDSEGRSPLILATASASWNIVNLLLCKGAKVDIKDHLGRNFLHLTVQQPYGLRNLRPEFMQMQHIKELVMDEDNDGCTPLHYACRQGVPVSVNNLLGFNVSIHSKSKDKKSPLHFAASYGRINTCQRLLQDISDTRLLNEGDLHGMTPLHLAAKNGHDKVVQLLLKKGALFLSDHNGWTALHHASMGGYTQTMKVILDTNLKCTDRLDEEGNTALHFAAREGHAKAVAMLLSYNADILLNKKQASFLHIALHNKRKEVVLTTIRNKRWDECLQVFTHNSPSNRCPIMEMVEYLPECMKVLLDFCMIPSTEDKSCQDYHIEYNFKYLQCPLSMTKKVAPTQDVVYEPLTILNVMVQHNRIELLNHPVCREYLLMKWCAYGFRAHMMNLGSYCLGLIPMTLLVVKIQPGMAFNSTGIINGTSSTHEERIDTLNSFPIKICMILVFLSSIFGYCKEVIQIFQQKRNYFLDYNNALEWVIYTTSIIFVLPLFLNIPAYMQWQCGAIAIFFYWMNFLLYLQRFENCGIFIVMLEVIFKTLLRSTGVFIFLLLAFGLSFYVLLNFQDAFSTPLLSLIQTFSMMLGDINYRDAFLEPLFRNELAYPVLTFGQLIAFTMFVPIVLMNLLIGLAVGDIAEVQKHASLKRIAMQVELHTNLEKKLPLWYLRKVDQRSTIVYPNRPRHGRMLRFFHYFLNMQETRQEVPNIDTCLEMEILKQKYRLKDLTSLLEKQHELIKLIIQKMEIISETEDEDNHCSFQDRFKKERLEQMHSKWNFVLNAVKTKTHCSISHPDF
T1 sequence (Q6RI86 whole entry): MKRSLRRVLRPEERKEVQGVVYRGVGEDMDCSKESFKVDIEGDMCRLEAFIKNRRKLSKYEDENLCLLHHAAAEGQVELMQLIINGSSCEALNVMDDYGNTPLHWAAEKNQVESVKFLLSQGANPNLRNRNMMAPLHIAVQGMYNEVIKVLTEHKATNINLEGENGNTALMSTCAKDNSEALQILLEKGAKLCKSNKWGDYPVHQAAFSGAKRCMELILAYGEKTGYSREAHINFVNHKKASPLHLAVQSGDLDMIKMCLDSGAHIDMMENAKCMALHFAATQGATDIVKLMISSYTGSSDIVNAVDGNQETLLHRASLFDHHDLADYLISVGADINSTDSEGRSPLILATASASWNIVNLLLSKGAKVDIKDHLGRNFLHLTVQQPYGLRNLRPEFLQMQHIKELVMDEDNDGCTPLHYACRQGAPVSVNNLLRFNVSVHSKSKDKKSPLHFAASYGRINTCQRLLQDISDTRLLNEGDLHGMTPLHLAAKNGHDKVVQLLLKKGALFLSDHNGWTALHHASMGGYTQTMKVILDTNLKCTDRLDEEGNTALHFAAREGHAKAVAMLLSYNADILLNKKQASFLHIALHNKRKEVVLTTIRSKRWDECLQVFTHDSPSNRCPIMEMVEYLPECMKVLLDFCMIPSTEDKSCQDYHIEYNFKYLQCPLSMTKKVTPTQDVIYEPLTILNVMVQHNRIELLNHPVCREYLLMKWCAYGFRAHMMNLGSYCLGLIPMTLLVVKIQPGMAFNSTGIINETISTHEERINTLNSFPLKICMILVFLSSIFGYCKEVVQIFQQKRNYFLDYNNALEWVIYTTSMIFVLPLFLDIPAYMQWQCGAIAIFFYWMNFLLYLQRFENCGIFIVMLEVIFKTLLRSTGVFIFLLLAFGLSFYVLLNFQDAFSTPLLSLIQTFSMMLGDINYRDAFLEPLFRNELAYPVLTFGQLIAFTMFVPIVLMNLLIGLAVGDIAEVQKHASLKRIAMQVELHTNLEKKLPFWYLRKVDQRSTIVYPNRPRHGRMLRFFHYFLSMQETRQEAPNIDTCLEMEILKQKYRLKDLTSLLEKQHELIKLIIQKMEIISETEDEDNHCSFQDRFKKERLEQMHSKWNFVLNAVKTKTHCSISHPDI
Transient receptor potential cation channel subfamily V member 1 (Homo sapiens, UniProt Q8NER1), sequence (Q8NER1 whole entry): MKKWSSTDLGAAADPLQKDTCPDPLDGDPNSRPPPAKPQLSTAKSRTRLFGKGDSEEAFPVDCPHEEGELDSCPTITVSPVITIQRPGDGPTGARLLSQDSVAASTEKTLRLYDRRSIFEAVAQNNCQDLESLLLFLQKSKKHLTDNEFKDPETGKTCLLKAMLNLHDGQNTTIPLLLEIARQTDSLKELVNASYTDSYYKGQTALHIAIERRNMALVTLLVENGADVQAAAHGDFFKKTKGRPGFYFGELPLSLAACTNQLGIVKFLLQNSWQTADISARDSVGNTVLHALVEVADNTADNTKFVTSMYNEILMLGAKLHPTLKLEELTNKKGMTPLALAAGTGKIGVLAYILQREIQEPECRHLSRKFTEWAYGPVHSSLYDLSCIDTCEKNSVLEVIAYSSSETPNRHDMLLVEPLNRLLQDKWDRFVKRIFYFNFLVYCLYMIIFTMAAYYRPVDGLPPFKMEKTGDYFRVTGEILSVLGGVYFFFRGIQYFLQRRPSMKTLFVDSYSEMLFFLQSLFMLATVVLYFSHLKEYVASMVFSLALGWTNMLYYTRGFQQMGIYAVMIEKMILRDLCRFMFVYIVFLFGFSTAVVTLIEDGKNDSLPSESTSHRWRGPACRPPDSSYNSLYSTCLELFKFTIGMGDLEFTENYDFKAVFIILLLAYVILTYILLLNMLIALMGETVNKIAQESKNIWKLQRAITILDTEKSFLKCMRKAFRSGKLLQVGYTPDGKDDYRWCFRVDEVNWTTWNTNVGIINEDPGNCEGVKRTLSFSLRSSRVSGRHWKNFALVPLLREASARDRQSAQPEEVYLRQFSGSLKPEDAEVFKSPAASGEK

C=C(C)[C@@H]1CCC(C)=C[C@H]1c1c(O)cc(CCCCC)cc1O [CANNABIDIOL]
EC50 [1]: 0.096 µM

C=CCSSSCC=C [ALLITRIDIN]
EC50 [2]: 0.49 µM

O=C/C=C/c1ccccc1
EC50 [3]: 6.5 µM

CN1C(=O)c2cccc(CC(=O)Nc3nc(-c4ccc(Cl)cc4)cs3)c2C1=O
IC50 [4]: 0.5 µM | inhibition [5]: 39% | inhibition [6]: 93%

CCCCCc1cc(O)c2c(c1)OC(C)(C)[C@@H]1CCC(C)=C[C@@H]21 [DRONABINOL]
EC50 [1]: 0.23 µM

Cn1c(=O)c2c(ncn2CC(=O)Nc2nc(-c3ccccc3F)cs2)n(C)c1=O
IC50 [7]: < 1 µM

Cc1ccc(N=C=O)cc1N=C=O [TOLUENE DIISOCYANATE]
EC50 [8]: 10 µM

C=C(C)[C@@H]1CCC(C)=C[C@H]1c1c(O)cc(CCCCC)c(C(=O)O)c1O [CANNABIDIOLIC ACID]
EC50 [1]: 12 µM

CCOc1ccccc1-c1csc(NC(=O)Cn2cnc3c2c(=O)n(C)c(=O)n3C)n1
IC50 [7]: < 1 µM

CCC(=N\O)/C(C)=C/c1cncc2ccccc12
IC50 [9]: > 100 µM

C/C=C/C=C/C=C\CC/C=C/C(=O)NCC(C)(C)O
EC50 [10]: 6.6 µM | EC50 [11]: 1.1 µM

CC(C)CN1C(=O)/C(=C/C(=O)O)c2cc(F)ccc21
EC50 [12]: 4.63 µM

CCC(=N\O)/C(C)=C/c1ccc(C(F)(F)F)nc1
IC50 [9]: > 100 µM

O=C(O)/C=C1/C(=O)N(Cc2ccccc2)c2ccc(F)cc21
EC50 [12]: 4.45 µM

CCC(=N\O)/C(C)=C/c1ccc(C)nc1
IC50 [9]: > 100 µM

CCN(CC)C(=S)SSC(=S)N(CC)CC
EC50 [2]: 3 µM

CN1C(=O)c2cccc(CC(=O)Nc3nc(-c4ccc(Cl)c(Cl)c4)cs3)c2C1=O
IC50 [4]: 0.25 µM | inhibition [5]: 86% | inhibition [6]: 98%

CC1(C)CCC[C@@]2(C)[C@H]1CC[C@@]1(CO1)[C@@H]2CC/C=C(/C=O)CC=O [MIOGADIAL]
EC50 [2]: 0.2 µM

CN(C)C(=O)/C=C1/C(=O)N(CC2CCCC2)c2c(F)cccc21
EC50 [12]: 3.76 µM

S=C=NCc1ccccc1 [BENZYL ISOTHIOCYANATE]
EC50 [10]: 0.319 µM

S=C=NCCc1ccccc1 [PHENETHYLISOTHIOCYANATE]
EC50 [10]: 10 µM

C=CCSSCC=C
EC50 [10]: 125 µM | EC50 [2]: 7.55 µM

COc1cccc(-c2csc(NC(=O)Cn3cnc4c3c(=O)n(C)c(=O)n4C)n2)c1
IC50 [7]: < 1 µM

CC(C)=CCC/C(C)=C/CC/C(C)=C/CSCC(=O)O [FARNESYLTHIOACETIC ACID]
EC50 [2]: 90 µM

NC(=O)/C=C1/C(=O)N(CC2CCCC2)c2c(F)cccc21
EC50 [12]: 0.66 µM

CCOC(=O)C1=C(C)NC(C)=C(C(=O)OC)C1c1cccc([N+](=O)[O-])c1 (centres undefined) [NITRENDIPINE]
EC50 [13]: 3.8 µM

CCCCC/C=C/C=C1/C(=O)C=C[C@@H]1C/C=C\CCCC(=O)O
EC50 [10]: 5.6 µM

CC1(C)CCC[C@]2(C)[C@@H](CC/C=C(/C=O)CC=O)[C@@H](C=O)CC[C@@H]12 [MIOGATRIAL]
EC50 [2]: 0.13 µM

CCCCCC(O)/C=C/C=O (centres undefined) [4-HYDROXYNON-2-ENAL]
EC50 [14]: 19.9 µM

CCC(=N\O)/C(C)=C/c1cnccc1C
IC50 [9]: > 100 µM

Cn1c(=O)c2c(ncn2CC(=O)Nc2nc(-c3cccc(F)c3)cs2)n(C)c1=O
IC50 [7]: < 1 µM

NC(=O)c1cccc(-c2cccc(OC(=O)NC3CCCCC3)c2)c1 [URB-597]
EC50 [8]: 24.5 µM

CC(C)c1ccc(NC(=O)Cc2cccc3c2C(=O)N(C)C3=O)cc1
inhibition [5]: 18% | inhibition [6]: 21%

CCCCC[C@H](O)/C=C/[C@H]1C=CC(=O)[C@@H]1C/C=C\CCCC(=O)O [PROSTAGLANDIN A2]
EC50 [10]: 24 µM

CN1C(=O)c2cccc(CC(=O)Nc3nc(-c4cc(F)c(OC(F)F)c(F)c4)cs3)c2C1=O
inhibition [5]: 92% | inhibition [6]: 99%

C=CCSCC=C [DIALLYL SULFIDE]
EC50 [2]: 254 µM

Cc1cc(-c2csc(NC(=O)Cc3cccc4c3C(=O)N(C)C4=O)n2)ccc1Cl
IC50 [4]: 0.25 µM | inhibition [5]: 83% | inhibition [6]: 91%

CCCCCc1cc(O)c2c(c1C(=O)O)OC(C)(C)[C@@H]1CCC(C)=C[C@@H]21 [TETRAHYDROCANNABINOL ACID]
EC50 [1]: 0.24 µM

CO/C(O)=C1\C(C)=NC(C)=C([N+](=O)[O-])[C@@H]1c1ccccc1C(F)(F)F
EC50 [13]: 20.8 µM

C=CC=O [ACROLEIN]
EC50 [10]: 0.8 µM

CN1C(=O)c2cccc(CC(=O)Nc3nc(-c4ccc(C(F)(F)F)c(F)c4)cs3)c2C1=O
inhibition [5]: 97% | inhibition [6]: 100%

CN1C(=O)c2cccc(CC(=O)Nc3nc(-c4cc(F)c(C(F)(F)F)c(F)c4)cs3)c2C1=O
IC50 [4]: 0.25 µM | inhibition [5]: 92% | inhibition [6]: 100%

CO/C(O)=C1\C(C)=NC(C)=C([N+](=O)[O-])[C@H]1c1ccccc1C(F)(F)F
EC50 [13]: 41.5 µM

CCCCC[C@H](O)/C=C/[C@H]1C=CC(=O)[C@@H]1CCCCCCC(=O)O [PROSTAGLANDIN A1]
EC50 [10]: 15.1 µM

CC(C)=CCC/C(C)=C/CC/C(C)=C/CSc1ccccc1C(=O)O [SALIRASIB]
EC50 [2]: 5 µM

CN1C(=O)c2cccc(CC(=O)Nc3nc(-c4ccc(I)cc4)cs3)c2C1=O
IC50 [4]: < 0.25 µM | inhibition [5]: 76% | inhibition [6]: 95%

CCC(=N\O)/C(C)=C/c1cnc2ccccc2c1
IC50 [9]: > 100 µM

C=CCS[S+]([O-])CC=C (centres undefined) [ALLICIN]
EC50 [15]: 51.2 µM

CC1(C)CCC[C@]2(C)[C@@H](C=O)C(C=O)=CC[C@@H]12 [POLYGODIAL]
EC50 [2]: 0.059 µM

COC(=O)C1=C(C)NC(C)=C([N+](=O)[O-])C1c1ccccc1C(F)(F)F (centres undefined)
EC50 [13]: 32.7 µM

CC(C)CCC(=O)c1ccoc1 [PERILLAKETONE]
EC50 [10]: 19.7 µM

C/C=C/C=O [CROTONALDEHYDE]
EC50 [10]: 16 µM

CC(C)CN1C(=O)/C(=C/C(=O)O)c2cccc(Cl)c21
EC50 [12]: 0.61 µM

CCCCC[C@H](O)/C=C/[C@H]1C=CC(=O)[C@H]1C/C=C\CCCC(=O)O
EC50 [10]: 22.4 µM

COC(=O)c1cccc(CN2C(=O)/C(=C/C(N)=O)c3ccccc32)c1
EC50 [12]: 1.2 µM

CN1C(=O)c2cccc(CC(=O)Nc3nc(-c4cccc(C(F)(F)F)c4)cs3)c2C1=O
IC50 [4]: 0.5 µM | inhibition [5]: 60% | inhibition [6]: 96%

CCc1ccc(-c2csc(NC(=O)Cn3cnc4c3c(=O)n(C)c(=O)n4C)n2)cc1
IC50 [7]: < 1 µM

O=C1/C(=C/c2nccs2)c2ccccc2N1Cc1ccccc1
EC50 [12]: 5.65 µM

CC(C)CN1C(=O)/C(=C/C(=O)O)c2cccc(F)c21
EC50 [12]: 0.83 µM

COCCOC(=O)C1=C(C)NC(C)=C(C(=O)OC(C)C)C1c1cccc([N+](=O)[O-])c1 (centres undefined) [NIMODIPINE]
EC50 [13]: 0.8 µM

COC(=O)C1=C(C)NC(C)=C(C(=O)OCCN(C)Cc2ccccc2)C1c1cccc([N+](=O)[O-])c1 (centres undefined) [NICARDIPINE]
EC50 [13]: 0.5 µM

CCCCC(CC)C1NC(=O)N(SC(Cl)(Cl)Cl)C1=O (centres undefined) [CHLORDANTOIN]
EC50 [2]: 3 µM

O=C(O)/C=C1/C(=O)N(CC2CCCC2)c2ccccc21
EC50 [12]: 3 µM

COC(=O)C1=C(C)NC(C)=C(C(=O)OC)C1c1ccccc1[N+](=O)[O-] [NIFEDIPINE]
EC50 [13]: 0.4 µM

Cn1c(=O)c2c(ncn2CC(=O)Nc2nc(-c3ccc(Br)cc3)cs2)n(C)c1=O
IC50 [7]: < 1 µM

O=C(O)/C=C1/C(=O)N(CC2CCCC2)c2c(F)cccc21
EC50 [12]: 0.51 µM

CCCCCc1cc(O)c2c(c1)OC(C)(CCC=C(C)C)C=C2 (centres undefined) [CANNABICHROMENE]
EC50 [1]: 0.06 µM | EC50 [14]: 34.3 µM

CCCCCc1cc(O)c(C/C=C(\C)CCC=C(C)C)c(O)c1 [CANNABIGEROL]
EC50 [1]: 3.4 µM

CN1CCC[C@H]1c1cccnc1 [NICOTINE]
EC50 [10]: 17 µM

O=C(O)/C=C1/C(=O)N(CC2CCCCC2)c2ccccc21
EC50 [12]: 4.4 µM

CCC(CC)CN1C(=O)/C(=C/C(=O)N2CCOCC2)c2cccc(F)c21
EC50 [12]: 1.29 µM

O=C(O)/C=C1/C(=O)N(CC2CCC2)c2c(F)cccc21
EC50 [12]: 1.16 µM

Cn1c(=O)c2c(ncn2CC(=O)Nc2nc(-c3ccccc3)cs2)n(C)c1=O
IC50 [7]: < 1 µM

Cn1c(=O)c2c(ncn2CC(=O)Nc2nc(-c3cccc(Cl)c3)cs2)n(C)c1=O
IC50 [7]: < 1 µM

C=C(C)C1CC=C(C=O)CC1 (centres undefined)
EC50 [10]: 41 µM

Cc1ccc(C(C)C)cc1O [CARVACROL]
EC50 [8]: 7 µM
